Reference: ChEMBL document CHEMBL3797150, “Lupeol Isolated from Sorbus commixta Suppresses 1α,25-(OH)2D3-Mediated Osteoclast Differentiation and Bone Loss in Vitro and in Vivo” (J Nat Prod, 2016)
Calls of active or inactive are those of the source. The calls are words filed in the database; no cut-off is given here.

Assays:
[1] = target: Transcription factor p65 (Mus musculus) (UniProt Q04207); assay: Downregulation of RANKL-induced p65 nuclear translocation in mouse bone marrow macrophages at 5 to 20 uM after 30 mins by Western blot analysis in presence of M-CSF
[2] = Downregulation of 1alpha,25-(OH)2D3-induced RANKL mRNA expression in mouse calvarial osteoblasts at 5 and 10 uM after 24 hrs by RT-PCR method; assay type: functional, cell-based; details: Calvarial osteoblast
Summary of the method: (§1)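 Calvarial osteoblasts from newborn mice grown 24 h in α-MEM with 10% FBS and 0.1 μM 1α,25-(OH)2D3, with or without compound. Total RNA reverse-transcribed, then PCR for RANKL (587 bp), OPG (720 bp), M-CSF (516 bp) and GAPDH (452 bp) as control. Products run on 2% agarose with ethidium bromide; three independent experiments.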

Calvarial osteoblast [3] = assay: Effect on 1alpha,25-(OH)2D3-induced OPG mRNA expression in mouse calvarial osteoblasts at 5 and 10 uM after 24 hrs by RT-PCR method; assay type: functional, cell-based; summary of the method: as §1
Calvarial osteoblast [4] = assay: Effect on 1alpha,25-(OH)2D3-induced M-CSF mRNA expression in mouse calvarial osteoblasts at 5 and 10 uM after 24 hrs by RT-PCR method; assay type: functional, cell-based; summary of the method: as §1
Calvarial osteoblast [5] = assay: Inhibition of 1alpha,25-(OH)2D3-induced osteoclasts differentiation in mouse calvarial osteoblasts cocultured with mouse bone marrow macrophages incubated for 6 days by TRAP staining based microscopy; assay type: functional, cell-based
Summary of the method: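 Bone marrow cells (1 × 10^7) cocultured 6 days with calvarial osteoblasts (1 × 10^6) in α-MEM with 10% FBS and 0.1 μM 1α,25-(OH)2D3. Cells fixed in formaldehyde and ethanol–acetone, then TRAP-stained; TRAP-positive cells with three or more nuclei counted as osteoclasts.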

[6] = Downregulation of RANKL-induced c-fos levels in mouse bone marrow macrophages at 5 to 20 uM after 24 hrs by Western blot analysis in presence of M-CSF; assay type: functional, cell-based; details: Macrophage
Summary of the method: (§2)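 Bone marrow macrophages made with 50 ng/mL M-CSF, exposed to compound and RANKL for 24 h; c-Fos and NFATc1 protein by Western blot, β-actin as loading control, ECL detection.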

Mus musculus [7] = species on record: Mus musculus; assay: Decrease in 1alpha,25-(OH)2D3-induced phosphate levels in hypercalcemic C57BL/6 mouse serum at […]/day […]; assay type: functional, organism-based
Summary of the method: (§3)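 C57BL/6 males, 6 weeks old, groups of five; 1α,25-(OH)2D3 given subcutaneously on three consecutive days, then PBS or compound at 25 or 100 μg/kg/day for 3 days; sacrifice on day 8. Serum calcium and phosphate by colorimetric kits, RANKL by ELISA; mean ± SD, Student's t test.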

[8] = test system: primary calvarial osteoblasts (Mus musculus); assay: Induction of primary calvarial osteoblasts differentiation assessed as alkaline phosphatase activity at 1 to 20 uM using p-nitrophenyl phosphate as substrate after 7 to 14 days in presence of 1alpha,25-(OH)2D3
Mus musculus [9] = species on record: Mus musculus; assay: Decrease in 1alpha,25-(OH)2D3-induced RANKL levels in hypercalcemic C57BL/6 mouse serum at […] […] by ELISA method; assay type: functional, organism-based; summary of the method: as §3
[10] = Downregulation of RANKL-induced NFATc1 levels in mouse bone marrow macrophages at 5 to 20 uM after 24 hrs by Western blot analysis in presence of M-CSF; assay type: functional, cell-based; details: Macrophage; summary of the method: as §2
[11] = Cytotoxicity against mouse calvarial osteoblasts assessed as cell viability at 1 to 20 uM after 2 to 4 days by MTT assay; assay type: cell-based; details: calvarial osteoblast
Summary of the method: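 Primary calvarial osteoblasts from 1–2-day-old newborn mice (serial collagenase/dispase digests, fractions 2–5) exposed to 1, 5, 10, 20 μM for 2 days, or kept for at least 4 days with medium changed every 2–3 days; viability by MTT. Mean ± SD of three independent experiments.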

[12] = target: T1, NF-kappa-B inhibitor alpha (Mus musculus) (UniProt Q9Z1E3); assay: Downregulation of RANKL-induced IkappaB alpha phosphorylation in mouse bone marrow macrophages at 5 to 20 uM after 30 mins by Western blot analysis in presence of M-CSF
T1 sequence (whole entry): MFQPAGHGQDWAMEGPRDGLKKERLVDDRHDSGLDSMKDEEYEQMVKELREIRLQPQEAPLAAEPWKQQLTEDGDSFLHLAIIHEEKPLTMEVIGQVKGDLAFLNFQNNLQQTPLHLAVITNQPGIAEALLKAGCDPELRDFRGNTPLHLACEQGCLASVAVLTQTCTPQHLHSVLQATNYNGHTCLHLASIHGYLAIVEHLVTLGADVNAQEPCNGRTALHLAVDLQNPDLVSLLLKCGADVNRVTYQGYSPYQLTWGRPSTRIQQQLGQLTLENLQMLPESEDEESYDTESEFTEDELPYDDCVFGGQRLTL

Mus musculus [13] = species on record: Mus musculus; assay: Decrease in 1alpha,25-(OH)2D3-induced calcium levels in hypercalcemic C57BL/6 mouse serum at […] for […]; assay type: functional, organism-based; summary of the method: as §3
Osteoclast [14] = assay: Induction of disruption of 1alpha,25-(OH)2D3/PGE2-induced F-actin ring formation in mouse osteoclasts obtained from coculturing mouse calvarial osteoblasts with mouse bone marrow macrophages at 20 uM after 48 hrs by Alexa Fluor 488-conjugated phalloidin staining based fluorescence microscopy; assay type: functional, cell-based
Summary of the method: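 Bone marrow cells and calvarial osteoblasts cocultured 6–7 days on collagen with 0.1 μM 1α,25-(OH)2D3 or 10 μM PGE2; mature osteoclasts released with 0.2% collagenase (37 °C, 30 min). Treated 48 h, fixed in paraformaldehyde, F-actin rings stained with Alexa Fluor 488-phalloidin and viewed by fluorescence microscopy at 100×.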

Osteoclast [15] = assay: Inhibition of bone resorption in mouse osteoclasts obtained from coculturing mouse calvarial osteoblasts with mouse bone marrow macrophages assessed as inhibition of pit formation at 20 uM after 48 hrs by Mayer's hematoxylin staining based light microscopy; assay type: functional, cell-based
Summary of the method: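 Mature osteoclasts from collagen-gel cocultures (0.1 μM 1α,25-(OH)2D3 or 10 μM PGE2; collagenase release) replated on dentin slices with compound for 48 h. Cells removed, slices stained with Mayer's hematoxylin, pits counted per slice by light microscopy at 100×; three independent experiments.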

[16] = Downregulation of RANKL-induced ERK phosphorylation in mouse bone marrow macrophages after 15 mins by Western blot analysis in presence of M-CSF
Summary of the method: (§4)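 Bone marrow macrophages from tibiae of 4–6-week ICR males, taken as cells adherent after 16–20 h in 50 ng/mL M-CSF. Treated with compound plus RANKL for 15 min, then lysed; phospho and total ERK, JNK and p38 detected by Western blot with ECL.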

Mus musculus [17] = assay: Decrease in 1alpha,25-(OH)2D3-induced OPG levels in hypercalcemic C57BL/6 mouse serum at 5 to 100 ug/kg/day for 5 days; assay type: functional, organism-based
[18] = target: Transcription factor p65 (Mus musculus) (UniProt Q04207); assay: Downregulation of RANKL-induced p65 phosphorylation in mouse bone marrow macrophages at 5 to 20 uM after 30 mins by Western blot analysis in presence of M-CSF
[19] = Downregulation of RANKL-induced JNK phosphorylation in mouse bone marrow macrophages after 15 mins by Western blot analysis in presence of M-CSF; summary of the method: as §4
[20] = test system: primary calvarial osteoblasts (Mus musculus); assay: Induction of primary calvarial osteoblasts differentiation assessed as […] in alkaline phosphatase activity using p-nitrophenyl phosphate as substrate at 10 to 20 uM after 4 days
[21] = Downregulation of RANKL-induced p38 MAPK phosphorylation in mouse bone marrow macrophages after 15 mins by Western blot analysis in presence of M-CSF; summary of the method: as §4

Sequence of Transcription factor p65 (Mus musculus) (Q04207 whole entry): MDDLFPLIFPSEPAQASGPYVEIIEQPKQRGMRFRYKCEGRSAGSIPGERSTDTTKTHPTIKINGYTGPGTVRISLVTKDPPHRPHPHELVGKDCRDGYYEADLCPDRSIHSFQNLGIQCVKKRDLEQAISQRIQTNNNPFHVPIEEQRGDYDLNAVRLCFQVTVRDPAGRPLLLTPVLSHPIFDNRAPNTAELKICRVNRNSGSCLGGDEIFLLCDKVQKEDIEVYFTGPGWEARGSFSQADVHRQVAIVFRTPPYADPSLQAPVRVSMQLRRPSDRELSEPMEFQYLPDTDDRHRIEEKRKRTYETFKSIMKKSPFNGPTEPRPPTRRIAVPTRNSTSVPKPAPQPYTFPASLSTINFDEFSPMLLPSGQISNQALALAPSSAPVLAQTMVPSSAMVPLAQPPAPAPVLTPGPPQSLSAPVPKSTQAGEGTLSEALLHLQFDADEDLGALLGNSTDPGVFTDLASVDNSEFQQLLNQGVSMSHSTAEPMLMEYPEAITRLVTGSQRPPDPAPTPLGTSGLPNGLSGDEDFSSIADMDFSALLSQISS

inhibition [1]: Active | Activity [12]: Active | inhibition [16]: Dose-dependent effect | Activity [18]: Active | inhibition [19]: inactive | inhibition [21]: Dose-dependent effect
SMILES: C=C(C)[C@@H]1CC[C@]2(C)CC[C@]3(C)[C@H](CC[C@@H]4[C@@]5(C)CC[C@H](O)C(C)(C)[C@@H]5CC[C@]43C)[C@@H]12 [LUPEOL]
Activity [2]: Active | Activity (Calvarial osteoblast [3]): inactive | Activity (Calvarial osteoblast [4]): inactive | inhibition (Calvarial osteoblast [5]): Active | Activity [6]: Active | Activity (Mus musculus [7]): inactive | Activity [8]: inactive | Activity (Mus musculus [9]): Active | Activity [10]: Active | Activity [11]: Non-toxic | Activity (Mus musculus [13]): inactive | Activity (Osteoclast [14]): Active | inhibition (Osteoclast [15]): Active | Activity (Mus musculus [17]): inactive | Activity [20]: Active
